Measurements gathered from unrelated publications.
Protocols differ between the studies behind these lines.
Effect on: enzyme activity
Mode: inhibitor
HIPK4: Homeodomain-interacting protein kinase 4 (HIPK4, Homo sapiens, UniProt Q8NE63)
Rps6ka1: Ribosomal protein S6 kinase alpha-1 (Rps6ka1, Rattus norvegicus, UniProt Q63531)
MARK2: Serine/threonine-protein kinase MARK2 (MARK2, Homo sapiens, UniProt Q7KZI7)

COc1cccc(CCNc2nc3cc(C(=O)O)ccc3c3cncnc23)c1 — remaining activity (HIPK4; radiometric; 1 µM): 135%
Cc1cnc(NC2CCOCC2)nc1-n1cnc(C(=O)NC(CN)c2cc(F)cc(Cl)c2)c1 (stereo not shown) — remaining activity (Rps6ka1; radiometric; 1 µM): 53%
NS(=O)(=O)c1ccc(CNc2ccnc(Nc3cccc(NC(=O)N4CCCC4)c3)n2)cc1 — remaining activity (MARK2; radiometric; 1 µM): 115%
COc1cc(Cl)c(C(=O)N[C@@H](CN[C@H]2CC[C@@H](N)CC2)Cc2ccc(C#N)cc2)cc1-c1ccc(CN[C@H](C)c2ccc(C)cc2)o1 — remaining activity (Wee1-like protein kinase 2 (WEE2, Homo sapiens, UniProt P0C1S8); 1 µM): 89%
O=C(O)c1ccc2c(c1)nc(Nc1ccccc1)c1ncncc12 — remaining activity (HIPK4; radiometric; 1 µM): 103%
CC1=CC(=O)c2ccccc2C1=O — remaining activity (TcPGFS (Trypanosoma cruzi, UniProt Q8I6L9); 200 µM): 68%
Brc1cnc(Nc2cccc(CN3CCOCC3)c2)nc1NCCc1c[nH]cn1 — remaining activity (MARK2; radiometric; 1 µM): 5%
O=C(O)c1ccc2c(c1)nc(NCCc1cccc(Cl)c1)c1ncncc12 — remaining activity (HIPK4; radiometric; 1 µM): 53%
CCCOc1ccc(OC)c(F)c1C(=O)c1ccc(C(=O)N[C@@H]2CNC[C@H]2NC(=O)c2ccc3[nH]ncc3c2)cc1 — remaining activity (Rps6ka1; 0.5 µM): 77%
Cc1ccc(C(=O)Nc2ccc(CN3CCN(C)CC3)c(C(F)(F)F)c2)cc1C#Cc1cnc2cccnn12 — remaining activity (Uncharacterized serine/threonine-protein kinase SBK3 (SBK3, Homo sapiens, UniProt P0C264); 23.5 nM): 89%
